Data taken from ChEMBL document CHEMBL4732167, “Structure based design, synthesis, and biological evaluation of imidazole derivatives targeting dihydropteroate synthase enzyme” (Bioorg Med Chem Lett, 2021).
In brackets after ≈: the same amount, converted by molar mass.

Assays:
[1] = test system: Mycobacterium tuberculosis; assay: Antibacterial activity against Mycobacterium tuberculosis H37Rv assessed as bacterial growth inhibition; format: functional
[2] = test system: Pseudomonas aeruginosa; assay: Antibacterial activity against Pseudomonas aeruginosa MTCC 1688 assessed as bacterial growth inhibition; format: functional
[3] = test system: Escherichia coli; assay: Antibacterial activity against Escherichia coli MTCC 443 assessed as bacterial growth inhibition; format: functional
[4] = test system: Streptococcus pyogenes; assay: Antibacterial activity against Streptococcus pyogenes MTCC 442 assessed as bacterial growth inhibition; format: functional
[5] = test system: Staphylococcus aureus; assay: Antibacterial activity against methicillin-resistant Staphylococcus aureus assessed as inhibition of bacterial growth; format: functional
How it was run: (§1)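 Growth inhibition of the drug-resistant strain was read out as the minimum inhibitory concentration (MIC), reported in µg/mL. The same protocol was also run on an ESBL strain.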

[6] = Antioxidant activity assessed as hydrogen peroxide radical scavenging activity at 25 ug/ml (reference value: 23.6 to 43.1 %); format: functional; conditions: dose 25.0 µg/ml
How it was run: (§2)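 Hydrogen peroxide scavenging was measured across a compound series of 0, 25, 50, 75 and 100 µg/ml.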

[7] = Antioxidant activity assessed as DPPH radical scavenging activity at 25 ug/ml (reference value: 22 to 40.2 %); format: functional; conditions: dose 25.0 µg/ml
How it was run: (§3)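 DPPH radical scavenging was measured at 0, 25, 50, 75 and 100 µg/ml of each compound. Ascorbic acid was the reference.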

[8] = Antioxidant activity assessed as nitric oxide radical scavenging activity at 75 ug/ml (reference value: 25.8 to 41.6 %); format: functional; conditions: dose 75.0 µg/ml
How it was run: (§4)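 Nitric oxide radical scavenging was tested at 0, 25, 50, 75 and 100 µg/ml of compound.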

[9] = Antioxidant activity assessed as hydrogen peroxide radical scavenging activity at 100 ug/ml (reference value: 23.6 to 43.1 %); format: functional; conditions: dose 100.0 µg/ml; how it was run: as §2
[10] = Antioxidant activity assessed as hydrogen peroxide radical scavenging activity at 75 ug/ml (reference value: 23.6 to 43.1 %); format: functional; conditions: dose 75.0 µg/ml; how it was run: as §2
[11] = Antioxidant activity assessed as hydrogen peroxide radical scavenging activity at 50 ug/ml (reference value: 23.6 to 43.1 %); format: functional; conditions: dose 50.0 µg/ml; how it was run: as §2
[12] = Antioxidant activity assessed as nitric oxide radical scavenging activity at 50 ug/ml (reference value: 25.8 to 41.6 %); format: functional; conditions: dose 50.0 µg/ml; how it was run: as §4
[13] = Antioxidant activity assessed as DPPH radical scavenging activity at 50 ug/ml (reference value: 22 to 40.2 %); format: functional; conditions: dose 50.0 µg/ml; how it was run: as §3
[14] = test system: Plasmodium falciparum; assay: Antimalarial activity against Plasmodium falciparum assessed as parasite growth inhibition; format: functional, organism-based
[15] = test system: Bacteria; assay: Antibacterial activity against ESBL-producing bacteria assessed as bacterial growth inhibition; format: functional
How it was run: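 Values are minimum inhibitory concentrations (MIC) in µg/mL, determined at an outside microbiology laboratory.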

[16] = test system: Staphylococcus aureus; assay: Antibacterial activity against Staphylococcus aureus MTCC 96 assessed as bacterial growth inhibition; format: functional
[17] = Antioxidant activity assessed as nitric oxide radical scavenging activity at 100 ug/ml (reference value: 25.8 to 41.6 %); format: functional; conditions: dose 100.0 µg/ml; how it was run: as §4
[18] = Antioxidant activity assessed as DPPH radical scavenging activity at 75 ug/ml (reference value: 22 to 40.2 %); format: functional; conditions: dose 75.0 µg/ml; how it was run: as §3
[19] = test system: Aspergillus niger; assay: Antifungal activity against Aspergillus niger MTCC 282 assessed as fungal growth inhibition; format: functional
[20] = Antioxidant activity assessed as nitric oxide radical scavenging activity at 25 ug/ml (reference value: 25.8 to 41.6 %); format: functional; conditions: dose 25.0 µg/ml; how it was run: as §4
[21] = test system: Enterococcus; assay: Antibacterial activity against vancomycin-resistant Enterococcus assessed as inhibition of bacterial growth; format: functional; how it was run: as §1
[22] = test system: Candida albicans; assay: Antifungal activity against Candida albicans MTCC 227 assessed as fungal growth inhibition; format: functional
[23] = Antioxidant activity assessed as DPPH radical scavenging activity at 100 ug/ml (reference value: 22 to 40.2 %); format: functional; conditions: dose 100.0 µg/ml; how it was run: as §3
[24] = test system: Aspergillus clavatus; assay: Antifungal activity against Aspergillus clavatus MTCC 1323 assessed as fungal growth inhibition; format: functional

| SMILES | MIC [1] [µg/mL] | MIC [2] [µg/mL] | MIC [3] [µg/mL] | MIC [4] [µg/mL] | MIC [5] [µg/mL] | Activity [6] [%] | Activity [7] [%] | Activity [8] [%] | Activity [9] [%] | Activity [10] [%] | Activity [11] [%] | Activity [12] [%] | Activity [13] [%] | IC50 [14] [µg/mL] | MIC [15] [µg/mL] | MIC [16] [µg/mL] | Activity [17] [%] | MFC [19] [µg/mL] | MFC [22] [µg/mL] | MFC [24] [µg/mL] | other results |
| --- | --- | --- | --- | --- | --- | --- | --- | --- | --- | --- | --- | --- | --- | --- | --- | --- | --- | --- | --- | --- | --- |
| NNC(=O)c1ccncc1 [ISONIAZID] | 0.2 (≈ 1.46 µM) | – | – | – | – | – | – | – | – | – | – | – | – | – | – | – | – | – | – | – | – |
| CC(=O)c1c(C)nc(SCC(=O)Nc2ccc(OCc3ccc(Cl)cc3)cc2)n1-c1ccc(Cl)cc1 | 25 (≈ 46.3 µM) | 125 (≈ 231 µM) | 250 (≈ 463 µM) | 100 (≈ 185 µM) | 125 (≈ 231 µM) | 47.8 | 41.2 | 80.6 | 89.7 | 75.2 | 59.4 | 64.3 | 51.7 | 0.56 (≈ 1.04 µM) | 500 (≈ 925 µM) | 100 (≈ 185 µM) | 88.8 | > 1000 | 1000 (≈ 1850 µM) | > 1000 | Activity [18]: 58.6%; Activity [20]: 47.3%; MIC [21]: 500 µg/mL (≈ 925 µM); Activity [23]: 85.7% |
| O=C(O)c1cn(C2CC2)c2cc(N3CCNCC3)c(F)cc2c1=O [CIPROFLOXACIN] | – | – | 25 (≈ 75.4 µM) | 50 (≈ 151 µM) | – | – | – | – | – | – | – | – | – | – | – | 50 (≈ 151 µM) | – | – | – | – | – |
| COC1=CC(=O)C[C@@H](C)[C@]12Oc1c(Cl)c(OC)cc(OC)c1C2=O [GRISEOFULVIN] | – | – | – | – | – | – | – | – | – | – | – | – | – | – | – | – | – | 100 (≈ 283 µM) | 500 (≈ 1420 µM) | 100 (≈ 283 µM) | – |
| CC(=O)c1c(C)nc(SCC(=O)Nc2ccc(OCc3ccccc3)cc2)n1-c1ccccc1 | 500 (≈ 1060 µM) | 50 (≈ 106 µM) | 125 (≈ 265 µM) | 125 (≈ 265 µM) | 100 (≈ 212 µM) | 43.8 | 36.4 | 80.3 | 81.9 | 69.4 | 58 | 64.2 | 48.6 | 0.93 (≈ 1.97 µM) | 250 (≈ 530 µM) | 25 (≈ 53 µM) | 87.4 | 1000 (≈ 2120 µM) | 500 (≈ 1060 µM) | 1000 (≈ 2120 µM) | Activity [18]: 60%; Activity [20]: 48.3%; MIC [21]: 500 µg/mL (≈ 1060 µM); Activity [23]: 84.3% |
| CC(=O)c1c(C)nc(SCC(=O)Nc2ccc(OC(=O)c3ccco3)cc2)n1-c1ccc(Br)cc1 | 25 (≈ 45.1 µM) | 250 (≈ 451 µM) | 100 (≈ 180 µM) | 250 (≈ 451 µM) | 100 (≈ 180 µM) | 51.7 | 43.2 | 75.8 | 86.5 | 79 | 68.7 | 65.3 | 57.1 | 1.18 (≈ 2.13 µM) | 250 (≈ 451 µM) | 100 (≈ 180 µM) | 86.7 | 500 (≈ 902 µM) | 1000 (≈ 1800 µM) | 500 (≈ 902 µM) | Activity [18]: 64.8%; Activity [20]: 49.3%; MIC [21]: 250 µg/mL (≈ 451 µM); Activity [23]: 88.7% |
| COc1ccc(-n2c(SCC(=O)Nc3ccc(OC(=O)c4cccs4)cc3)nc(C)c2C(C)=O)cc1 | 25 (≈ 47.9 µM) | 12.5 (≈ 24 µM) | 12.5 (≈ 24 µM) | 50 (≈ 95.9 µM) | 100 (≈ 192 µM) | 39.4 | 46.8 | 76.8 | 82.3 | 76.4 | 61 | 69.1 | 56.1 | 0.45 (≈ 0.863 µM) | 62.5 (≈ 120 µM) | 25 (≈ 47.9 µM) | 81.7 | 500 (≈ 959 µM) | 1000 (≈ 1920 µM) | 500 (≈ 959 µM) | Activity [18]: 68.1%; Activity [20]: 42.3%; MIC [21]: 100 µg/mL (≈ 192 µM); Activity [23]: 81.6% |
| CC1(C)S[C@@H]2[C@H](NC(=O)[C@H](N)c3ccccc3)C(=O)N2[C@H]1C(=O)O [AMPICILLIN] | – | 100 (≈ 286 µM) | 100 (≈ 286 µM) | 100 (≈ 286 µM) | – | – | – | – | – | – | – | – | – | – | – | 250 (≈ 715 µM) | – | – | – | – | – |
| CCn1cc(C(=O)O)c(=O)c2cc(F)c(N3CCNCC3)cc21 [NORFLOXACIN] | – | 10 (≈ 31.3 µM) | 10 (≈ 31.3 µM) | 10 (≈ 31.3 µM) | – | – | – | – | – | – | – | – | – | – | – | 10 (≈ 31.3 µM) | – | – | – | – | – |
